Source: publication PMC9237582 (Asian Journal of Pharmaceutical Sciences, 2022)

Legend:
NIH-3T3 cells = assay: Scratch test, TGF-β1-induced cell migration; type: cell-based, mouse; conditions: TGF-β1 5 ng/ml, 48 h; vs TGF-β1 group
Summary of the method: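 NIH-3T3 fibroblasts were seeded in 12-well format, cultured 24 h, then scratched. After 24 h synchronisation, TGF-β1 (5 ng/ml) was added with test compound, SB431542 or a reference drug, and incubated 48 h. Wounds were photographed under an inverted microscope at 0, 24 and 48 h after drug addition.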

[1] = Preliminary pharmacokinetic study in plasma; type: in vivo, rat
Summary of the method: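 Male Sprague–Dawley rats (200 ± 20 g, n = 6/group). Dose 10 mg/kg as Sal B, by intratracheal powder insufflation or iv solution. Suborbital blood was taken into heparin at 0.033–12 h, and plasma was spun 10 min at 4 °C. Ascorbic acid, internal standard and HCl were added, then ethyl acetate extraction. Dried extract was reconstituted in methanol-water 80:20 for UPLC-MS/MS; parameters came from concentration-time data.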

[2] = cited from earlier work
[3] = test system: bleomycin-induced rat model of IPF; assay: Preliminary pharmacodynamics in bleomycin-induced rat model of IPF; type: in vivo; conditions: Day 29, vs bleo group; same dosing
Summary of the method: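 Male Sprague–Dawley rats under chloral hydrate anaesthesia received intratracheal bleomycin (5 mg/kg in 0.1 ml saline), then were held upright and rotated 5 min; controls got saline. From day 1, test powder was insufflated at 10 mg/kg as Sal B once daily for 28 d. Comparators: same dose iv, reference drug intragastric 31.5 mg/kg, or air. On day 29, right lung lavaged (3× cold saline); left lung stored −80 °C for Hyp.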

[4] = Lung tissue distribution study; type: in vivo, rat
Summary of the method: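 Male Sprague–Dawley rats (200 ± 20 g), fasted 12 h. Dose 10 mg/kg as Sal B, given either as dry powder or as iv solution. Powder was insufflated intratracheally under chloral hydrate anaesthesia (three 1.5 ml air pushes). Lungs were collected at 0.033–12 h (9 time points, n = 3 each) and homogenised 1:5 (g/ml) in iced saline. Homogenates were processed as for plasma and quantified by UPLC-MS/MS.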

[5] = test system: NIH-3T3 mouse embryonic fibroblasts; assay: MTT assay; type: cell-based; conditions: NIH3T3, 48 h
Summary of the method: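 NIH-3T3 cells were grown in high-glucose DMEM with 10% FBS and penicillin/streptomycin at 37 °C, 5% CO2, in 96-well format. Test compound was given at 25–200 µg/ml and a reference drug at 0.25–10 µM, for 48 h. MTT (5 mg/ml) was added for 4 h, dissolved in DMSO, and absorbance read at 490 nm.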

[6] = Sal B in rat plasma, 10 mg/kg as Sal B, iv solution or pulmonary DPI, n = 6
[7] = male, Sprague-Dawley, rat, plasma, iv, 10 mg/kg
[8] = Sal B in rat lung tissue, 10 mg/kg as Sal B, iv solution or pulmonary DPI, n = 3
[9] = male, Sprague-Dawley, rat, lung tissue, iv, 10 mg/kg

Compound | effect on TGF-β1-induced cell migration (NIH-3T3 cells) | Hyp content in lung tissue homogenate [3] | IFN-γ content in BALF [3] | IL-1β content in BALF [3] | IL-4 content in BALF [3] | IL-6 content in BALF [3] | IL-18 content in BALF [3] | MDA content in lung tissue homogenate [3] | SOD activity in lung tissue homogenate [3] | TGF-β1 protein content in BALF [3] | serum MPO content [3] | further results
NC(=O)c1ccc(-c2nc(-c3ccc4c(c3)OCO4)c(-c3ccccn3)[nH]2)cc1 [SB431542] | significantly inhibited |  |  |  |  |  |  |  |  |  |  | 
O=C(/C=C/c1ccc(O)c2c1[C@H](C(=O)O[C@H](Cc1ccc(O)c(O)c1)C(=O)O)[C@@H](c1ccc(O)c(O)c1)O2)O[C@H](Cc1ccc(O)c(O)c1)C(=O)O [Sal B, Salvianolic acid B] |  | significantly lower | not significantly different | significantly decreased | not significantly different | significantly decreased | significantly decreased | significantly reduced | increased significantly | significantly decreased | significantly reduced | Cl/F [1, 6]: 2.49 ± 0.47 L/h/kg; Lz (elimination of phase slope) [1, 6]: 0.45 ± 0.07 h⁻¹; Vz/F [1, 6]: 5.62 ± 1.47 L/kg; AUC(0-inf) [1, 7]: 6.55 ± 1.49 µg·h/mL; Cmax [1, 7]: 16.4 µg/mL; MRT [1, 7]: 49.8 ± 6 min; Tmax [1, 7]: 1.98 min; half-life [1, 7]: 93.6 ± 16.8 min; absolute bioavailability of Sal B in previous studies [2]: 19.15%±7.44%; AUC0-∞ [4, 8]: 1898.5 ± 134.03 ng·h/g; Cmax [4, 8]: 13,150.38±619.02 ng/g; Lz [4, 8]: 0.77 ± 0.04 h⁻¹; Cmax [4, 9]: 13200 ng/g; MRT [4, 9]: 11.4 min; Tmax [4, 9]: 1.98 min; half-life [4, 9]: 54 ± 3 min
COC(=O)c1ccc2c(c1)NC(=O)/C2=C(\Nc1ccc(N(C)C(=O)CN2CCN(C)CC2)cc1)c1ccccc1 [nidanib, nintedanib, reference compound] | significantly inhibited the migration of NIH-3T3 cells in a concentration dependent manner | significantly lower | significantly increased(P < 0.01) | significantly decreased | significantly decreased | significantly decreased | significantly decreased | significantly reduced | increased significantly | significantly decreased | significantly reduced | concentration with no significant effect on cell viability [5]: < 1 µM
